Test results from ChEMBL document CHEMBL4680175, “Sulfonamide-based ring-fused analogues for CAN508 as novel carbonic anhydrase inhibitors endowed with antitumor activity: Design, synthesis, and in vitro biological evaluation” (Eur J Med Chem, 2020).
Active and inactive are the calls of the source. The calls are words filed in the database; no cut-off is given here.

Experiments:
SN12C = experiment: Antitumor activity against human SN12C cells assessed as cell growth inhibition at 10 uM incubated for 48 hrs by sulforhodamine B assay; format: functional; details: read-out: GI
How it was run: (§1)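 NCI Drug Evaluation Branch protocol: primary single-dose screen at 10 μM across a 57-line human cancer panel. Drug exposure is 48 h. Cell growth and viability are read by sulforhodamine B assay. Data are given as a mean graph of percent growth of treated cells and reported as percentage growth inhibition (GI%).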

MDA-MB-231 = experiment: Antitumor activity against human MDA-MB-231/ATCC cells assessed as cell growth inhibition at 10 uM incubated for 48 hrs by sulforhodamine B assay; format: functional; details: read-out: GI; how it was run: as §1
MCF7 = experiment: Antitumor activity against human MCF7 cells assessed as cell growth inhibition at 10 uM incubated for 48 hrs by sulforhodamine B assay; format: functional; details: read-out: GI; how it was run: as §1
LOX IMVI = experiment: Antitumor activity against human LOX IMVI cells assessed as cell growth inhibition at 10 uM incubated for 48 hrs by sulforhodamine B assay; format: functional; details: read-out: GI; how it was run: as §1
KM12 = experiment: Antitumor activity against human KM12 cells assessed as cell growth inhibition at 10 uM incubated for 48 hrs by sulforhodamine B assay; format: functional; details: read-out: GI; how it was run: as §1
SK-MEL-5 = experiment: Antitumor activity against human SK-MEL-5 cells assessed as cell growth inhibition at 10 uM incubated for 48 hrs by sulforhodamine B assay; format: functional; details: read-out: GI; how it was run: as §1
Carbonic anhydrase 12 = Carbonic anhydrase 12 (Homo sapiens, UniProt O43570); experiment: Inhibition of recombinant human carbonic anhydrase 12 preincubated with enzyme for 15 mins by phenol red dye based stopped flow CO2 hydrase assay
RPMI-8226 = experiment: Antitumor activity against human RPMI8226 cells assessed as cell growth inhibition at 10 uM incubated for 48 hrs by sulforhodamine B assay; format: functional; details: read-out: GI; how it was run: as §1
HCT-116 = experiment: Antitumor activity against human HCT116 cells assessed as cell growth inhibition at 10 uM incubated for 48 hrs by sulforhodamine B assay; format: functional; details: read-out: GI; how it was run: as §1
DU-145 = experiment: Antitumor activity against human DU-145 cells assessed as cell growth inhibition at 10 uM incubated for 48 hrs by sulforhodamine B assay; format: functional; details: read-out: GI; how it was run: as §1
BT-549 = experiment: Antitumor activity against human BT-549 cells assessed as cell growth inhibition at 10 uM incubated for 48 hrs by sulforhodamine B assay; format: functional; details: read-out: GI; how it was run: as §1
PC-3 = experiment: Antitumor activity against human PC-3 cells assessed as cell growth inhibition at 10 uM incubated for 48 hrs by sulforhodamine B assay; format: functional; details: read-out: GI; how it was run: as §1
NCI-H460 = experiment: Antitumor activity against human NCI-H460 cells assessed as cell growth inhibition at 10 uM incubated for 48 hrs by sulforhodamine B assay; format: functional; details: read-out: GI; how it was run: as §1
SK-MEL-2 = experiment: Antitumor activity against human SK-MEL-2 cells assessed as cell growth inhibition at 10 uM incubated for 48 hrs by sulforhodamine B assay; format: functional; details: read-out: GI; how it was run: as §1
HOP-62 = experiment: Antitumor activity against human HOP62 cells assessed as cell growth inhibition at 10 uM incubated for 48 hrs by sulforhodamine B assay; format: functional; details: read-out: GI; how it was run: as §1
Hs-578T = experiment: Antitumor activity against human HS 578T cells assessed as cell growth inhibition at 10 uM incubated for 48 hrs by sulforhodamine B assay; format: functional; details: read-out: GI; how it was run: as §1
SNB-75 = experiment: Antitumor activity against human SNB-75 cells assessed as cell growth inhibition at 10 uM incubated for 48 hrs by sulforhodamine B assay; format: functional; details: read-out: GI
How it was run: (§2)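 NCI one-dose screen: 57-cell-line panel exposed at 10 μM for 48 h, Drug Evaluation Branch protocol. Growth and viability read by sulforhodamine B; data given as percent growth inhibition from the mean-graph of percent growth of treated cells.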

Malme-3M = experiment: Antitumor activity against human MALME-3M cells assessed as cell growth inhibition at 10 uM incubated for 48 hrs by sulforhodamine B assay; format: functional; details: read-out: GI; how it was run: as §1
[1] = target: Cyclin-dependent kinase 2/cyclin E1 (Homo sapiens, UniProt P24941); experiment: Inhibition of CDK2/cyclin E (unknown origin) expressed in baculovirus infected Sf21 insect cells using histone H1 as substrate in presence of [gamma33P]ATP
NCI-H226 = experiment: Antitumor activity against human NCI-H226 assessed as cell growth inhibition at 10 uM incubated for 48 hrs by sulforhodamine B assay; format: functional; details: read-out: GI; how it was run: as §1
NCI/ADR-RES = experiment: Antitumor activity against human NCI/ADR-RES cells assessed as cell growth inhibition at 10 uM incubated for 48 hrs by sulforhodamine B assay; format: functional, cell-based; how it was run: as §1
IGROV-1 = experiment: Antitumor activity against human IGROV1 cells assessed as cell growth inhibition at 10 uM incubated for 48 hrs by sulforhodamine B assay; format: functional; details: read-out: GI; how it was run: as §1
NCI-H322M = experiment: Antitumor activity against human NCI-H322M cells assessed as cell growth inhibition at 10 uM incubated for 48 hrs by sulforhodamine B assay; format: functional; details: read-out: GI; how it was run: as §1
CAKI-1 = experiment: Antitumor activity against human CAKI-1 cells assessed as cell growth inhibition at 10 uM incubated for 48 hrs by sulforhodamine B assay; format: functional; details: read-out: GI; how it was run: as §1
NCI-H522 = experiment: Antitumor activity against human NCI-H522 cells assessed as cell growth inhibition at 10 uM incubated for 48 hrs by sulforhodamine B assay; format: functional; details: read-out: GI; how it was run: as §1
OVCAR-8 = experiment: Antitumor activity against human OVCAR-8 cells assessed as cell growth inhibition at 10 uM incubated for 48 hrs by sulforhodamine B assay; format: functional; details: read-out: GI; how it was run: as §1
Carbonic anhydrase 2 = Carbonic anhydrase 2 (Homo sapiens, UniProt P00918); experiment: Inhibition of recombinant human carbonic anhydrase 2 preincubated with enzyme for 15 mins by phenol red dye based stopped flow CO2 hydrase assay
SF-539 = experiment: Antitumor activity against human SF539 cells assessed as cell growth inhibition at 10 uM incubated for 48 hrs by sulforhodamine B assay; format: functional; details: read-out: GI; how it was run: as §1
K562 = experiment: Antitumor activity against human K562 cells assessed as cell growth inhibition at 10 uM incubated for 48 hrs by sulforhodamine B assay; format: functional; details: read-out: GI; how it was run: as §1
CCRF-CEM = experiment: Antitumor activity against human CCRF-CEM cells assessed as cell growth inhibition at 10 uM incubated for 48 hrs by sulforhodamine B assay; format: functional; details: read-out: GI; how it was run: as §1
Carbonic anhydrase 9 = Carbonic anhydrase 9 (Homo sapiens, UniProt Q16790); experiment: Inhibition of recombinant human carbonic anhydrase 9 preincubated with enzyme for 15 mins by phenol red dye based stopped flow CO2 hydrase assay
U-251 = experiment: Antitumor activity against human U251 cells assessed as cell growth inhibition at 10 uM incubated for 48 hrs by sulforhodamine B assay; format: functional; details: read-out: GI; how it was run: as §2
Carbonic anhydrase 1 = Carbonic anhydrase 1 (Homo sapiens, UniProt P00915); experiment: Inhibition of recombinant human carbonic anhydrase 1 preincubated with enzyme for 15 mins by phenol red dye based stopped flow CO2 hydrase assay
OVCAR-3 = experiment: Antitumor activity against human OVCAR-3 cells assessed as cell growth inhibition at 10 uM incubated for 48 hrs by sulforhodamine B assay; format: functional; details: read-out: GI; how it was run: as §1
UO-31 = experiment: Antitumor activity against human UO-31 cells assessed as cell growth inhibition at 10 uM incubated for 48 hrs by sulforhodamine B assay; format: functional; details: read-out: GI; how it was run: as §2
MDA-MB-468 = experiment: Antitumor activity against human MDA-MB-468 cells assessed as cell growth inhibition at 10 uM incubated for 48 hrs by sulforhodamine B assay; format: functional; details: read-out: GI; how it was run: as §1
T47D = experiment: Antitumor activity against human T-47D cells assessed as cell growth inhibition at 10 uM incubated for 48 hrs by sulforhodamine B assay; format: functional; details: read-out: GI; how it was run: as §2
MOLT-4 = experiment: Antitumor activity against human MOLT4 cells assessed as cell growth inhibition at 10 uM incubated for 48 hrs by sulforhodamine B assay; format: functional; details: read-out: GI; how it was run: as §1

Chain of Carbonic anhydrase 1 (P00915 whole entry): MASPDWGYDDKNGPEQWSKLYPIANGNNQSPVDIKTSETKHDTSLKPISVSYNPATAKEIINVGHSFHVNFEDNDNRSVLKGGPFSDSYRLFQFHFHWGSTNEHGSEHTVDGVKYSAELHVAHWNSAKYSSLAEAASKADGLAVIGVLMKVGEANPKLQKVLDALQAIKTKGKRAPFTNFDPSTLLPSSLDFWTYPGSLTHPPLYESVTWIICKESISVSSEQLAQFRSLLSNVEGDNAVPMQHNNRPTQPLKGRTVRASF
Chain of Carbonic anhydrase 12 (O43570 whole entry): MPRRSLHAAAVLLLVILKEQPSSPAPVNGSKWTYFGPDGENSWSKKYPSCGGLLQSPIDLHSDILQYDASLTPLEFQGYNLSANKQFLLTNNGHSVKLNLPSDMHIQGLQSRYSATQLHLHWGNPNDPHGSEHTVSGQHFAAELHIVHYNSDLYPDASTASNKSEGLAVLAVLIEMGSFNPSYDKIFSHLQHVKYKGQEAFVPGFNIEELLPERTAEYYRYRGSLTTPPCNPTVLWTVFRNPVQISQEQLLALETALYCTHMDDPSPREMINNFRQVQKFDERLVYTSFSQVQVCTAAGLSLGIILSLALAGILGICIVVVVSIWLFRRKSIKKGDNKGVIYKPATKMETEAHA

SMILES | inhibition of growth at 10 µM (SN12C) | inhibition of growth at 10 µM (MDA-MB-231) | inhibition of growth at 10 µM (MCF7) | inhibition of growth at 10 µM (LOX IMVI) | inhibition of growth at 10 µM (KM12) | inhibition of growth at 10 µM (SK-MEL-5) | Ki (Carbonic anhydrase 12) | inhibition of growth at 10 µM (RPMI-8226) | inhibition of growth at 10 µM (HCT-116) | inhibition of growth at 10 µM (DU-145) | inhibition of growth at 10 µM (BT-549) | inhibition of growth at 10 µM (PC-3) | inhibition of growth at 10 µM (NCI-H460) | inhibition of growth at 10 µM (SK-MEL-2) | inhibition of growth at 10 µM (HOP-62) | inhibition of growth at 10 µM (Hs-578T) | inhibition of growth at 10 µM (SNB-75) | inhibition of growth at 10 µM (Malme-3M) | IC50 [1] | inhibition of growth at 10 µM (NCI-H226) | also measured
Cc1ccc(-c2nc3c(/N=N/c4ccc(S(N)(=O)=O)cc4)c(N)nn3c(N)c2C#N)cc1 | 67% | 60% | 72% | 78% | 71% | 152% | 48.8 nM | 116% | 86% | 65% | 44% | 68% | 72% | 73% | 57% | 61% | 51% | 51% | 11600 nM | 35% | Activity (NCI/ADR-RES): inactive; inhibition of growth at 10 µM (IGROV-1): 63%; inhibition of growth at 10 µM (NCI-H322M): 34%; inhibition of growth at 10 µM (CAKI-1): 59%; inhibition of growth at 10 µM (NCI-H522): 71%; inhibition of growth at 10 µM (OVCAR-8): 56%; Ki (Carbonic anhydrase 2): 638 nM; inhibition of growth at 10 µM (SF-539): 69%; inhibition of growth at 10 µM (K562): 80%; inhibition of growth at 10 µM (CCRF-CEM): 88%; Ki (Carbonic anhydrase 9): 44.3 nM; inhibition of growth at 10 µM (U-251): 68%; Ki (Carbonic anhydrase 1): 3530 nM; inhibition of growth at 10 µM (OVCAR-3): 76%; inhibition of growth at 10 µM (UO-31): 31%; inhibition of growth at 10 µM (MDA-MB-468): 94%; inhibition of growth at 10 µM (T47D): 66%; inhibition of growth at 10 µM (MOLT-4): 96%
Nc1nn2cc(-c3ccccc3)[nH]c2c1/N=N/c1ccc(S(N)(=O)=O)cc1 | 80% | 80% | 54% | 83% | 67% | 73% | 30.6 nM | 94% | 77% | 57% | 41% | 68% | 80% | 68% | 58% | 95% | 99% | 74% | > 25000 nM | 47% | Activity (NCI/ADR-RES): inactive; inhibition of growth at 10 µM (IGROV-1): 85%; inhibition of growth at 10 µM (NCI-H322M): 63%; inhibition of growth at 10 µM (CAKI-1): 96%; inhibition of growth at 10 µM (NCI-H522): 69%; inhibition of growth at 10 µM (OVCAR-8): 63%; Ki (Carbonic anhydrase 2): 75.4 nM; inhibition of growth at 10 µM (SF-539): 80%; inhibition of growth at 10 µM (K562): 67%; inhibition of growth at 10 µM (CCRF-CEM): 80%; Ki (Carbonic anhydrase 9): 38.1 nM; inhibition of growth at 10 µM (U-251): 61%; Ki (Carbonic anhydrase 1): 957 nM; inhibition of growth at 10 µM (OVCAR-3): 53%; inhibition of growth at 10 µM (UO-31): 81%; inhibition of growth at 10 µM (MDA-MB-468): 67%; inhibition of growth at 10 µM (T47D): 57%; inhibition of growth at 10 µM (MOLT-4): 86%
